pIC50: −log10 of the molar value. Calls of active or inactive are those of the source. The rule behind the calls is not given here.

The half-life is the time in which the quantity being followed falls by half. High values mean slow loss, low ones fast loss. Broadly, the AUC is concentration integrated over time. Lower therefore signals low exposure. Broadly, the clearance is the rate of elimination divided by the concentration. Read a high clearance as a high capacity for elimination. Usually pIC50 stands for −log10 of the IC50, conventionally taken in molar units. As a reminder, the Cmax is the maximum level reached in the sampled fluid or tissue.

The nature of data set [1]: Half life in ICR mouse at 1 mg/kg, iv measured upto 24 hrs by LCMS analysis. The class given is ADME, organism-based. The settings on record: in vivo. An outline of the steps: (§1)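 Male ICR mice (6-8 weeks, 20-25 g), nine animals, dosed 1 mg/kg by slow intravenous injection or 5 mg/kg orally. Blood sampled into EDTA at 5 min (iv only), 15 min, 30 min, 1, 2, 4, 8 and 24 h. Plasma stored at -20 °C, prepared by acetonitrile protein precipitation with dexamethasone internal standard, and analysed for parent compound. Values are means of three replicates.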

Data set [2] is described as follows: Oral bioavailability in ICR mouse at 5 mg/kg measured upto 24 hrs by LCMS analysis. The class given is ADME, organism-based. The settings on record: ICR, in vivo. An outline of the steps: as §1
Data set [3] in a line: AUC in ICR mouse at 1 mg/kg, iv measured upto 24 hrs by LCMS analysis. The class given is ADME, organism-based. Set-up: time < 24 hr, dose 1 mg/kg, route intravenous. The settings on record: in vivo. An outline of the steps:
as §1

Data set [4] concerns Isocitrate dehydrogenase [NADP] cytoplasmic (Homo sapiens), O75874 [R132H]. Kind of data set: Inhibition of human IDH1 R132H mutant transfected in GL261 cells assessed as reduction in 2-HG production at 100 nM incubated with compound for 48 hrs by D2HG assay kit based fluorescence assay. The data set is classed as cell-based.
Data set [5] relates to HT-1080. The experiment in a line: In vivo inhibition of IDH1 R132C mutant in human HT1080 cells xenografted in athymic BALB/c nude mouse assessed as reduction in 2-HG level in tumor tissue at 50 mg/kg, po administered as a single dose via gavage measured upto 24 hrs post dosing by LC-MS/MS analysis. The class given is functional, organism-based. An outline of the steps: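 HT1080 subcutaneous xenografts in female athymic nude mice, randomized block design, 12 mice per group. Oral gavage of suspension (0.5% MC + 0.5% Tween 80 in water, 10 ml/kg). Tumours collected at 2, 6, 12 and 24 h and frozen in liquid nitrogen. 2-HG measured by LC/MS/MS; percent inhibition taken relative to vehicle-treated mice, reported as mean ± SEM.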

A short description of data set [6]: AUC in ICR mouse at 5 mg/kg, po measured upto 24 hrs by LCMS analysis. The class given is ADME, organism-based. Set-up: dose 5 mg/kg, time < 24 hr, route oral. The settings on record: in vivo. An outline of the steps:
as §1

The nature of data set [7]: Clearance in ICR mouse at 1 mg/kg, iv measured upto 24 hrs by LCMS analysis. The class given is ADME, organism-based. The settings on record: in vivo. An outline of the steps: as §1
The nature of data set [8]: Drug uptake in brain of athymic BALB/c nude mouse xenografted with human HT1080 cells at 50 to 150 mg/kg, po administered as a single dose via gavage measured upto 24 hrs post dosing by LC-MS/MS analysis. The class given is ADME, organism-based. Conditions: in vivo. An outline of the steps: (§2)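 Female athymic nude mice carrying subcutaneous right-flank HT1080 xenografts (5 × 10^6 cells in PBS/Matrigel 1:1). Compound given by oral gavage as a suspension in 0.5% MC + 0.5% Tween 80 in water, 10 ml/kg. Blood taken by orbital sinus bleed; brain and tumour collected at 2, 6, 12 and 24 h, homogenized in PBS. Samples acetonitrile-precipitated with dexamethasone internal standard and measured by LC/MS/MS.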

Data set [9] in a line: Volume of distribution at steady state in ICR mouse at 1 mg/kg, iv measured upto 24 hrs by LCMS analysis. The settings on record: in vivo, read-out: Vdss. The data set is classed as ADME, organism-based. An outline of the steps: as §1
A short description of data set [10]: Drug uptake in plasma of athymic BALB/c nude mouse xenografted with human HT1080 cells at 50 to 150 mg/kg, po administered as a single dose via gavage measured upto 24 hrs post dosing by LC-MS/MS analysis. The class given is ADME, organism-based. Conditions: in vivo. An outline of the steps: as §2
In data set [11] the target is T1, Isocitrate dehydrogenase [NADP] cytoplasmic (Homo sapiens, UniProt O75874, R132C). Kind of data set: Inhibition of recombinant human C-terminal His8-tagged IDH1 R132C mutant expressed in Escherichia coli BL21 assessed as reduction in NADPH consumption using alpha-ketoglutarate as substrate preincubated for 60 mins followed by substrate addition and measured for 60 mins in presence of NADPH by diaphorase/resazurin-based fluorescence assay.

Data set [12] in a line: Half life in ICR mouse at 5 mg/kg, po measured upto 24 hrs by LCMS analysis. Conditions: in vivo. The class given is ADME, organism-based. An outline of the steps: as §1
The nature of data set [13]: Cmax in ICR mouse at 5 mg/kg, po measured upto 24 hrs by LCMS analysis. The class given is ADME, organism-based. On the set-up: dose 5 mg/kg, route oral. Conditions: in vivo. An outline of the steps: as §1
Data set [14] can be described thus: Drug uptake in tumor of athymic BALB/c nude mouse xenografted with human HT1080 cells at 50 to 150 mg/kg, po administered as a single dose via gavage measured upto 24 hrs post dosing by LC-MS/MS analysis. The data set is classed as ADME, organism-based, Neoplasm. Conditions: in vivo. An outline of the steps: as §2
A general note: Xenograft models place foreign cells or tissue in a host animal.

Data set [15] concerns the target Isocitrate dehydrogenase [NADP] cytoplasmic (Homo sapiens, UniProt O75874). Kind of data set: Inhibition of wild type recombinant human C-terminal His8-tagged IDH1 expressed in Escherichia coli BL21 assessed as reduction in NADP consumption using DL-isocitrate as substrate preincubated for 60 mins followed by substrate addition and measured for 60 mins in presence of NADP by diaphorase/resazurin-based fluorescence assay. Background: Alamar Blue is a resazurin reagent that responds to reducing activity.

The target of data set [16] is Isocitrate dehydrogenase [NADP] cytoplasmic (Homo sapiens, UniProt O75874, R132H). Kind of data set: Inhibition of recombinant human C-terminal His8-tagged IDH1 R132H mutant expressed in Escherichia coli BL21 assessed as reduction in NADPH consumption using alpha-ketoglutarate as substrate preincubated for 60 mins followed by substrate addition measured for 60 mins in presence of NADPH by diaphorase/resazurin-based assay.

Data set [17] addresses T1, Isocitrate dehydrogenase [NADP] cytoplasmic. The experiment in a line: Inhibition of IDH1 R132C mutant in human HT1080 cells assessed as reduction in 2-HG production incubated with compound for 48 hrs by D2HG assay kit based fluorescence assay. The data set is classed as cell-based.

T1 sequence (O75874 2-414 R132C limits assumed): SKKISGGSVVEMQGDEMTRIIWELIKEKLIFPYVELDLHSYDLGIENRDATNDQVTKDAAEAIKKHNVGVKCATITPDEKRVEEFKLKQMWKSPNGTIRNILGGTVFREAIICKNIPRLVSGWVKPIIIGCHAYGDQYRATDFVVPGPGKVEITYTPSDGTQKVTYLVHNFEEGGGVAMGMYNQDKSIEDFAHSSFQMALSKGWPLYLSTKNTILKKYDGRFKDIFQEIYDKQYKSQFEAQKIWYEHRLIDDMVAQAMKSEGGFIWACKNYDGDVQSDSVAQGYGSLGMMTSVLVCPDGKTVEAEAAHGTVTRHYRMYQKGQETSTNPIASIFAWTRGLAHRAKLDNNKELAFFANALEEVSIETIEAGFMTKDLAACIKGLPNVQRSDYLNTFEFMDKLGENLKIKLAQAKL
Isocitrate dehydrogenase [NADP] cytoplasmic (Homo sapiens, UniProt O75874), sequence (O75874 whole entry): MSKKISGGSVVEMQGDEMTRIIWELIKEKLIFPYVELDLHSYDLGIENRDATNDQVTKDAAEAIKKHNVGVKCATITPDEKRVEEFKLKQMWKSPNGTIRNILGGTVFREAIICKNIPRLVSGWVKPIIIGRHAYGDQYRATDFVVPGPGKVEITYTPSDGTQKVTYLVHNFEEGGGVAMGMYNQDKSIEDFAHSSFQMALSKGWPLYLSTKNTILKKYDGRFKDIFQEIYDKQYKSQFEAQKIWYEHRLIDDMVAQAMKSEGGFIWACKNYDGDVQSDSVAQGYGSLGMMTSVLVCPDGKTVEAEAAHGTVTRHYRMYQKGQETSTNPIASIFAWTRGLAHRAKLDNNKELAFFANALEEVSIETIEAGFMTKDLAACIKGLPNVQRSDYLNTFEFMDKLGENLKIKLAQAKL
Isocitrate dehydrogenase [NADP] cytoplasmic (Homo sapiens), O75874 [R132H], sequence (O75874 whole entry R132H): as the sequence (O75874 whole entry) above, with R132H counted along it
Isocitrate dehydrogenase [NADP] cytoplasmic (Homo sapiens, UniProt O75874, R132H), sequence (O75874 2-414 R132H limits assumed): as the sequence (O75874 2-414 R132C limits assumed) above, with C131H counted along it

Turning to `C[C@H](Nc1nccc(N2C(=O)OC[C@@H]2[C@H](C)F)n1)c1ncn2c1CCc1cc(C(F)(F)F)ccc1-2`, the half-life was 1.5 h in [1] and 2.5 h in [12]. The bioavailability in data set [2] is 150%. The AUC at 24 h in data set [3] turned out to be 1.44 µM·h; in data set [6], 11 µM·h. Also, the inhibition result in data set [4] and in data set [5] was “Active” in each case. Further, in data set [7], the clearance is 1.38 L/h/kg. Moreover, the Drug uptake result in data set [8], in [10] and in data set [14] was “Active” each time. The Vd in data set [9] was determined as 2.3 L/kg. The pIC50 is 8.09 in data set [11], 5.18 in [15], 8.40 in data set [16] and 7.80 in [17]. In data set [13], this compound gave a Cmax of 1.69 µM.

Source of the values: ChEMBL document CHEMBL4406857, “Discovery of new small molecule inhibitors targeting isocitrate dehydrogenase 1 (IDH1) with blood-brain barrier penetration” (Eur J Med Chem, 2019).
